# This is a sample that favours compounds with a hit; in the whole collection about 1.6% have one here.
# NR2E3 ag-1 – activates human photoreceptor nuclear receptor NR2E3 | Q9Y5X4 | inhibition of corepressor binding, % at 4.78 µM | GST-NR2E3/biotin-RetCOR TR-FRET, 1536-well | 320,000 compounds, 0.12% hits;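 active = percent inhibition above the cutoff of mean plus 3 SD of all tested compounds, set per screening campaign, cut at about 20% in these data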;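 note: 0% = DMSO wells and 100% = biotin wells as full block of FRET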
#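 Format: 1536-well format; test system: GST-NR2E3 and biotin-RetCOR proteins; read-out basis: percent inhibition of TR-FRET ratio; timing: 5 h incubation at 4 °C; detection: time-resolved FRET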
# VLA-4 inh – inhibition in a human VLA-4 binding assay; P13612; VLA-4 expressing cells, ligand binding flow cytometry; inhibition, % (about 7 µM as worked out from the volumes in the protocol); 330,000 compounds, 0.2% hits; in the data active = inhibition above about 50%
# NR1D1 modulator – modulators of human Rev-erb alpha DNA binding; P20393; Rev-erbα–FITC-DNA binding, fluorescence polarization, 90 min; activity, % at 10 µM; 370,000 compounds, 0.79% hits;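 active = activity above about 14%, limit read from the data; passing the limit was not always enough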;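 note: 0% = DMSO wells with 35 nM protein and 100% = DMSO wells with 750 nM protein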
# Target sequence (P20393 whole entry, looked up): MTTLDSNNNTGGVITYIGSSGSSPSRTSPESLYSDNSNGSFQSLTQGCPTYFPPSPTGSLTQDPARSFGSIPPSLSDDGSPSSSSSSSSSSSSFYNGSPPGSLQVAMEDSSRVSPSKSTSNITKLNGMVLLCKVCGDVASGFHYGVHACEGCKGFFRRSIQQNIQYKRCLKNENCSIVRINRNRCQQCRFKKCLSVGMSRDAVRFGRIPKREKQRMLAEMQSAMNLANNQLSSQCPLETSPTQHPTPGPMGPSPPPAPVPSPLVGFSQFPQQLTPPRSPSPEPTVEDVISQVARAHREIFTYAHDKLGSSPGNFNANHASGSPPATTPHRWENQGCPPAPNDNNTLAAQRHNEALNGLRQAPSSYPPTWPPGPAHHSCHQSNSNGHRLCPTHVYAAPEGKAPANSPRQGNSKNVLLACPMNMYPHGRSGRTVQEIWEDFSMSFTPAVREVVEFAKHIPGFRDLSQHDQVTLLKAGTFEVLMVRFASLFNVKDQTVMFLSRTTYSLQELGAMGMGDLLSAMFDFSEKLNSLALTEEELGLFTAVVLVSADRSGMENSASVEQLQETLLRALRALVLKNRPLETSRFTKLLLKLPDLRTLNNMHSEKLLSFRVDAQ
# NR2E3 ag-2 – agonists of human NR2E3 nuclear receptor | Q9Y5X4 | CHO-S Gal4-NCOR/VP16-NR2E3 two-hybrid, luciferase | 360,000 compounds, 0.35% hits | inhibition of corepressor binding, % at 3.98 µM;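 active = inhibition above the mean of all tested compounds plus 3 SD, cut at about 70% in these data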;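 note: 0% = DMSO with NR2E3 transfected cells and 100% = cells lacking NR2E3 construct; higher means lower luciferase signal from less NR2E3 corepressor binding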
# PG9 Ab binder – PG9 antibody binding by small molecule. TR-FRET gp120-PG9 antibody binding. inhibition, % at 6.7 µM. 360,000 compounds, 0.43% hits; in the data active = inhibition above about 8.5%
# NR2E3 ag confirm – confirmation of human NR2E3 nuclear receptor agonists; shares compounds with NR2E3 ag-1; cell-free NR2E3 corepressor release, TR-FRET, 5 h; activation (reported as inhibition), % at 3.98 µM; 360 compounds, 39% hits; in the data active = activation above about 20%
# PPARg-NCOR2 ag – PPARg-NCOR2 interaction agonism, NR2E3 counter-screen; shares compounds with NR2E3 ag-1; TR-FRET PPARg-NCOR2 coregulator interaction, biochemical; inhibition, % at 3.98 µM; 360 compounds, 45% hits; in the data active = inhibition above about 20%;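 note: 0% = DMSO vehicle and 100% = wells without protein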
# * hit, by the source's call; x = no result shown.
SMILES,NR2E3 ag-1,VLA-4 inh,NR1D1 modulator,NR2E3 ag-2,PG9 Ab binder,NR2E3 ag confirm,PPARg-NCOR2 ag
O=C(CCCCn1c(=O)[nH]c2ccsc2c1=O)NCc1ccc2c(c1)OCO2,1,34,4,0,0,x,x
C[C@@H]1CC2C3C[C@H](F)C4=CC(=O)C=C[C@]4(C)[C@@]3(F)[C@@H](O)C[C@]2(C)[C@@]1(O)C(=O)CO (some centres undefined),x,x,6,x,x,x,x
CC(C)(C)c1cc(=O)n(-c2ccccc2)[nH]1,29*,-2,-4,7,0,-4,1
O=S1(=O)CC2c3ccccc3CN2CN1C1CCCC1 (centres undefined),x,x,-5,x,x,x,x
Cc1ccc(CNS(=O)(=O)c2ccc3c(c2)C(C)(C)C(=O)N3C)cc1,1,-6,-1,-23,-2,x,x
O=c1c2cc(O)c(O)cc2oc2cc(O)c(C3OC(CO)C(O)C(O)C3O)c(O)c12 (centres undefined),29*,24,-7,-21,-8,20*,-5
O=C(O)c1ccc2c(c1)C1C=CCC1C(c1ccncc1)N2 (centres undefined),23*,-3,-7,-38,-1,18,-7
Cc1ccc(S(=O)(=O)NCCC(=O)NC2CCCCCC2)cc1C,x,-1,-1,30,-1,x,x
Cc1cc(C(=O)O)ccc1-n1c(C)ccc1C,21*,-10,x,x,x,23*,-4
COC(=O)CCCCC1SCC2NC(=O)NC21O (centres undefined),76*,9,x,-22,0,80*,80*
CC(=O)OC1CC(C)(C)N(OC(=O)c2ccccc2)C(C)(C)C1,1,-3,4,6,1,x,x
CCCCC1=CC2=C(c3ccco3)C(=O)C(C)(OC(=O)c3ccc(OC)cc3)C(=O)C2=CN1c1ccccc1 (centres undefined),34*,13,x,-46,x,-6,-3
CC(C)Oc1ccc(CNC(=O)Cn2c(=O)c3cccn3c3cccnc32)cc1,1,-3,1,-14,-2,x,x
Cc1cc(N2CCN(C(c3ccccc3)c3ccccc3)CC2)n2ncnc2n1,4,-3,-6,-24,1,x,x
CCC1(C)Cc2c(sc3nc(SC)[nH]c(=S)c23)CO1 (centres undefined),22*,-3,x,x,x,-5,48*
COc1ccc(OCc2nc3c4cc(OC)c(OC)cc4nc(=S)n3[nH]2)cc1,21*,1,2,18,0,6,11
COCCN1C(=O)C(O)=C(C(=O)c2ccco2)C1c1cccc(Oc2ccccc2)c1 (centres undefined),23*,-12,2,-18,2,6,28*
O=C(c1cccc(S(=O)(=O)N2CCN(c3ccccc3)CC2)c1)N1CCCC(C(F)(F)F)C1 (centres undefined),0,3,2,5,2,x,x
O=C(Nc1nnc(Cc2ccccc2)s1)c1cccs1,27*,18,14,-30,2,-2,4
Cc1ccccc1NC(=O)c1sc2nc(N3CCOCC3)c3c(c2c1N)CCCC3,23*,6,3,-89,5,-10,3
O=C(Nc1ccc2nn(-c3ccccc3)nc2c1)c1ccc2c(c1)OCCO2,-1,15,14,-116,2,x,x
CC(=NNC(=O)Cn1ccc(C(F)(F)F)n1)c1ccc(-n2ccnc2)cc1,x,-10,0,-20,-1,x,x
COC(=O)CCCC[C@H]1SC[C@H]2NC(=O)N[C@]21O,63*,0,x,x,x,61*,47*
O=C(O)c1cc(-c2cccs2)nc2ccc(F)cc12,5,-1,-1,-18,4,x,x
CCOC(=O)C1Nc2ccc(C(=O)O)cc2C2C=CCC12 (centres undefined),30*,1,14,-37,-4,11,7
SMILES,NR2E3 ag-1,VLA-4 inh,NR1D1 modulator,NR2E3 ag-2,PG9 Ab binder,NR2E3 ag confirm,PPARg-NCOR2 ag
Cc1ccc(-n2ncc3c(SCc4cccc(C)c4)ncnc32)cc1,2,26,-1,-33,-2,x,x
CCOc1ccc(/C(O)=C2/C(=O)C(=O)N(CCOCCO)C2c2ccc(F)cc2)cc1 (centres undefined),20*,11,0,13,8,14,7
CCOc1ccccc1CN1CCNC(=O)C1CC(=O)NCc1ccccn1 (centres undefined),3,-5,0,-4,0,x,x
Cc1cc(C)nc(NC(=S)Nc2cccc(F)c2)c1,21*,5,7,-61,-4,-4,34*
O=C(CSc1nc2ccccc2c(=O)n1-c1ccccc1Cl)Nc1cccc(S(=O)(=O)N2CCOCC2)c1,25*,0,13,-7,-3,-6,-8
CCOc1ccc(NC(=O)CCSc2ccc(C)cc2)cc1,3,10,1,-13,0,x,x
CN[C@H]1C[C@H]2c3[nH]c4cccc(-c5cccc(F)c5)c4c3CCN2C(=O)[C@H]1[C@H](C)O,x,x,8,x,x,x,x
C[C@@H](CCCCC1(C)OCCO1)CCC(=O)N(c1ccccc1)c1ccccc1,x,x,-4,x,x,x,x
Cc1ccc(S(=O)(=O)N2CCOCC2)cc1NC(=O)c1cc(-c2ccccn2)nc2ccccc12,3,-3,-6,-16,-1,x,x
Fc1ccc(NCc2nnc(SCc3nnc(-c4ccccc4)o3)n2CC2CCCO2)cc1 (centres undefined),36*,2,2,-5,1,-18,4
